Reference: publication PMC11341692 (Nature Communications, 2024)

System: NET formation in human peripheral blood neutrophils
Assay: MPO-ANCA-IC-induced NET formation in primed human peripheral blood neutrophils
Format: cell-based
Settings: for MPO-ANCA-IC-induced NET formation: avacopan 0.1 and 1 µM
Method in brief: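 Neutrophils isolated with Polymorphprep from the blood of healthy volunteers (n = 3). Cells were pretreated 15 min with an NE inhibitor (0, 50, 500 µM) or a C5aR inhibitor (0, 0.1, 1 µM), then primed with 5 ng/ml TNF-α or 100 ng/ml C5a for 15 min at 37 °C. They were seeded on MPO-ANCA-IC-coated chambers at 5 × 10^5/well for 3–4 h at 37 °C, then PFA-fixed and stained for CD15, Cit-H3 and DAPI. DAPI-positive DNA area per neutrophil was taken from three random images per well.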

Cc1ccc(NC(=O)[C@H]2CCCN(C(=O)c3c(C)cccc3F)[C@H]2c2ccc(NC3CCCC3)cc2)cc1C(F)(F)F [Avacopan, avacopan]
MPO-ANCA-IC-induced NET formation (C5a-primed neutrophils): suppressed | MPO-ANCA-IC-induced NET formation (TNF-α-primed neutrophils): but not in TNF-α-primed neutrophils

CC(C)(C)C(=O)Oc1ccc(S(=O)(=O)Nc2ccccc2C(=O)NCC(=O)O)cc1 [Sivelestat]
DAPI-positive DNA area per neutrophil (TNF-α + MPO-ANCA-IC, sivelestat 0, 50, and 500 µM): reduced by sivelestat dose-dependently and significantly | Neutrophil swelling (fold change) (TNF-α + MPO-ANCA-IC, sivelestat 500 µM): significantly suppressed
